*1 amine or outer side, *2 acyl side, *3 side chain or, on linkers, in order; H or OH if unused. Where a SMILES comes first, the peptide text is derived from it. Bridges are numbered along the chain shown (N, C = ends). [ ]: non-standard residue; d: D form. X1 = O=C([C@H](O)CS[*:2])[*:1]; ΔPro = O=C(O)[C@@H]1C=CCN1
Experiments:
[1] = organism: Rattus norvegicus; assay: Activity at uterotonic receptor in rat uterus assessed as uterotonic activity; assay type: tissue-based
How it was run: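 Isolated female rat uterine horn in the bathing fluid used for the oxytocic assay. Isometric contractions were recorded at a baseline tension of 1 g. Cumulative dose-response curves (van Rossum) were built by raising doses geometrically until a maximal response, alternating oxytocin and analogue on the same horn with return to baseline between runs. pD2 is the negative log of the concentration giving 50% of maximum.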

[2] = organism: Gallus gallus; assay: Vasodepressor activity in fowl; assay type: functional
[3] = organism: Rattus norvegicus; assay: Antidiuretic activity in rat; assay type: functional, Urine
[4] = organism: Rattus norvegicus; assay: Pressor activity in rat; assay type: functional
[5] = organism: Rattus norvegicus; assay: Ratio of oxytocin to compound for antidiuretic activity in rat; assay type: functional, Urine

Row | Activity [1] [U/mg] | Structure (SMILES) | Activity [2] [U/mg] | Activity [3] [U/mg] | Activity [4] [U/mg] | Ratio [5]
1 | 803 | CC[C@H](C)[C@@H]1NC(=O)[C@H](Cc2ccc(O)cc2)NC(=O)CCSSC[C@H](C(=O)N2CCC[C@H]2C(=O)N[C@@H](CC(C)C)C(=O)NCC(N)=O)NC(=O)[C@H](CC(N)=O)NC(=O)[C@H](CCC(N)=O)NC1=O | – | – | – | –
2 | 1070 | CC[C@H](C)[C@@H]1NC(=O)[C@H](Cc2ccc(O)cc2)NC(=O)CCSSC[C@@H](C(=O)N2CC=C[C@H]2C(=O)N[C@@H](CC(C)C)C(=O)NCC(N)=O)NC(=O)[C@H](CC(N)=O)NC(=O)[C@H](CCC(N)=O)NC1=O | 1008 | 23.3 | – | –
3 | – | CC[C@H](C)[C@@H]1NC(=O)[C@H](Cc2ccc(O)cc2)NC(=O)CCSSC[C@@H](C(=O)N2CCC[C@H]2C(=O)N[C@@H](CC(C)C)C(=O)NCC(N)=O)NC(=O)[C@H](CC(N)=O)NC(=O)[C@H](CCC(N)=O)NC1=O [DEMOXYTOCIN] | 975 | 19 | 1.44 | –
4 | 880 | CC[C@H](C)[C@@H]1NC(=O)[C@H](Cc2ccc(O)cc2)NC(=O)[C@H](O)CSSC[C@@H](C(=O)N2CC=C[C@H]2C(=O)N[C@@H](CC(C)C)C(=O)NCC(N)=O)NC(=O)[C@H](CC(N)=O)NC(=O)[C@H](CCC(N)=O)NC1=O (YIQNC[ΔPro]LG-NH2; linker N-5 via X1) | 1295 | 76.7 | – | –
5 | 1280 | CC[C@H](C)[C@@H]1NC(=O)[C@H](Cc2ccc(O)cc2)NC(=O)[C@H](O)CSSC[C@@H](C(=O)N2CCC[C@H]2C(=O)N[C@@H](CC(C)C)C(=O)NCC(N)=O)NC(=O)[C@H](CC(N)=O)NC(=O)[C@H](CCC(N)=O)NC1=O (YIQNCPLG-NH2; linker N-5 via X1) | 1778 | 16.6 | 14.7 | –
6 | 546 | CC[C@H](C)[C@@H]1NC(=O)[C@H](Cc2ccc(O)cc2)NC(=O)[C@@H](N)CSSC[C@@H](C(=O)N2CCC[C@H]2C(=O)N[C@@H](CC(C)C)C(=O)NCC(N)=O)NC(=O)[C@H](CC(N)=O)NC(=O)[C@H](CCC(N)=O)NC1=O [OXYTOCIN] | 507 | 2.7 | 3.1 | –
7 | 1070 | CC[C@H](C)[C@@H]1NC(=O)[C@H](Cc2ccc(O)cc2)NC(=O)[C@@H](N)CSSC[C@@H](C(=O)N2CC=C[C@H]2C(=O)N[C@@H](CC(C)C)C(=O)NCC(N)=O)NC(=O)[C@H](CC(N)=O)NC(=O)[C@H](CCC(N)=O)NC1=O | 548 | 5.9 | – | 2

From ChEMBL document CHEMBL3272308, “Pharmacological effects of introducing a double bond into a binding site of oxytocin. Analogues with L-3,4-dehydroproline in position 7” (1977)
